Measurements from publication PMC6423489 (Heliyon, 2019).
Like-named read-outs stand apart in the source and are kept apart here.

What was measured:
Salmonella typhimurium = conditions: ref Mohn, 1973, Bianchi et al., 1994, cited from earlier work
human lymphocytes = conditions: 100 and 200 μg/mL; ref Ündeğer and Başaran (2005); cited from earlier work
[1] = test system: human peripheral lymphocytes; conditions: compared to the control group; ref Gomez-Arroyo et al. (1987); cited from earlier work
Saccharomyces cerevisia = conditions: ref Mohn, 1973; Bianchi et al., 1994; cited from earlier work
[2] = test system: human peripheral lymphocytes; assay: In vitro micronucleus; assay type: cell-based; conditions: 72 h incubation
Method in brief: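 Whole blood from 3 healthy non-smoking donors (25–30 y) was treated with test compound at 0.5, 1.0 or 2.0 μg/mL in 2% DMSO for 72 h. Controls were distilled water, 2% DMSO and 10 mM EMS. Cytochalasin-B was added at 48 h and smears were Giemsa-stained. NDI was scored from 1000 cells and MN from 1000 binucleated cells per repeat, 3 donors, ANOVA.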

Escherichia coli = conditions: ref Mohn, 1973; Bianchi et al., 1994; cited from earlier work
[3] = 10mM, 3000 binucleated cells counted

| SMILES | mutagenicity (Salmonella typhimurium; strain TA 100) | mutagenicity (Salmonella typhimurium; strains TA 1535, TA 1537, TA 1538, TA 98 and TA 102) | DNA damage (human lymphocytes) | sister chromatid exchanges [1] | mutagenicity (Saccharomyces cerevisia) | MN within binucleat (1) ([2]; 0.5 μg/mL, 3000 binucleated cells counted) | %MN±S.E. ([2]; 0.5 μg/mL, compared with DMSO) [%] | NDI±S.E. ([2]; 0.5 μg/mL, compared with DMSO) | MN within binucleat (1) ([2]; 1.0 μg/mL, 3000 binucleated cells counted) | %MN±S.E. ([2]; 1.0 μg/mL, compared with DMSO) [%] | NDI±S.E. ([2]; 1.0 μg/mL, compared with DMSO) | MN within binucleat (1) ([2]; 2.0 μg/mL, 3000 binucleated cells counted) | %MN±S.E. ([2]; 2.0 μg/mL, compared with DMSO) [%] | mutagenicity (Escherichia coli) | MN within binucleat (1) [2, 3] | MN within binucleat (2) [2, 3] | MN within binucleat (3) [2, 3] | %MN±S.E. ([2]; 10mM, compared with distilled water) [%] |
| --- | --- | --- | --- | --- | --- | --- | --- | --- | --- | --- | --- | --- | --- | --- | --- | --- | --- | --- |
| CNC(=O)CSP(=S)(OC)OC [DIM] | mutagenic | non-mutagenic | significantly increased DNA damage | increased sister chromatid exchanges | mutagenic | 27 | 0.90 ± 0.72 | 1.54 ± 0.20 | 29 | 0.97 ± 0.63 | 1.54 ± 0.23 | 63 | 2.10 ± 0.13 | mutagenic | – | – | – | – |
| COP(=S)(OC)Oc1ccc([N+](=O)[O-])cc1 [methyl parathion] | – | – | significantly increased DNA damage | increased sister chromatid exchanges | – | – | – | – | – | – | – | – | – | – | – | – | – | – |
| CCOS(C)(=O)=O [EMS, ethyl methanesulfonate, reference compound] | – | – | – | – | – | – | – | – | – | – | – | – | – | – | 107 | 16 | 10 | 5.63 ± 1.60 |
